How the values were obtained:
human Gal-1 = human Gal-1 (Homo sapiens, UniProt P09382); assay: Fluorescence spectroscopy binding constant, Gal-1; details: for Gal-1 Ka: fluorescence, modified Stern–Volmer plot, 25 mM Tris-HCl pH 8
Summary of the method: (§1)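 Human Gal-1 was cloned into pET-28a(+), expressed in E. coli BL21(DE3) and purified by Ni2+-NTA. Gal-3 and LdPase were produced similarly. Buffers: Gal-1 and Gal-3 in 25 mM Tris-HCl pH 8; LdPase in sodium phosphate pH 7. Intrinsic emission was scanned 300–400 nm (excitation 280 nm, 100 nm min−1) across ligand concentrations. Ka came from a modified Stern–Volmer plot of the log quenching term (F0 = no ligand, F = with ligand) versus log ligand concentration.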

[1] = tested on: Leishmania donovani phosphatase (LdPase); assay: Fluorescence spectroscopy binding, LdPase
Summary of the method: as §1

Gal-1 = Gal-1 ELISA enzymatic assay; assay type: cell-based, human; details: 20 μM, 24 h, HCT-116 cells
Summary of the method: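 HCT-116 cells were treated with test compound at 20 μM for 24 h, and the secreted-protein supernatant was collected. Equal amounts were diluted 2-fold in calibrator diluent and incubated 2 h at room temperature with shaking on human Gal-1 ELISA plates (commercial kit, manufacturer's protocol), then washed. HRP-conjugated Gal-1 polyclonal antibody was added for 2 h, then substrate for 30 min, then stop solution. Absorbance was read at 450 nm.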

human Gal-3 = human Gal-3 (Homo sapiens, UniProt P17931); assay: Fluorescence spectroscopy binding constant, Gal-3; details: for binding to Gal-3 compared to Gal-1: fluorescence spectroscopy; for Gal-3 Ka: fluorescence, 25 mM Tris-HCl pH 8
Summary of the method: as §1

Chain of human Gal-1 (P09382 whole entry): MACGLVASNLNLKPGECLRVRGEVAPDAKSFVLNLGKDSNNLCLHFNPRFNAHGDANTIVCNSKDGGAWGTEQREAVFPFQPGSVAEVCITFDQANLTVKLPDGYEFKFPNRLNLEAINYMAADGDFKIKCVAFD
Chain of human Gal-3 (P17931 whole entry): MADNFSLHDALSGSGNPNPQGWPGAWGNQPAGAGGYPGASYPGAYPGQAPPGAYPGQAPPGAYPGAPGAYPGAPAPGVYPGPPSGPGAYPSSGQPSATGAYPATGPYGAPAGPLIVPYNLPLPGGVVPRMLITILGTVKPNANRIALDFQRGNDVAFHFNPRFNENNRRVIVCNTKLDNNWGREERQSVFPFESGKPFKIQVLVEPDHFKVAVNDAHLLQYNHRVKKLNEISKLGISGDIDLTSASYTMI

Substance	Gal-1 Ka (human Gal-1)	binding to LdPase [1]	% Inhibition (EA) (Gal-1) [%]	Gal-1 binding constant (Ka) (human Gal-1; fluorescence spectroscopy) [M⁻¹]	binding to Gal-3 compared to Gal-1 (human Gal-3)	Gal-3 Ka (human Gal-3)
2-(2,6-Dimethylmorpholino)-N-(5-(2-oxo-2H-chromen-3-yl)thiazol-2-yl)acetamide [Compound 10e]	6.5 10^4 M^−1					
2-(4-(2-Hydroxyethyl)piperazin-1-yl)-N-(5-(2-oxo-2H-chromen-3-yl)thiazol-2-yl)acetamide [Compound 10c]	4.1 10^4 M^−1					
2-(4-(2-Methoxyphenyl)piperazin-1-yl)-N-(5-(2-oxo-2H-chromen-3-yl)thiazol-2-yl)acetamide [Compound 10g]	9.8 10^4 M^−1	no detectable binding	58.19 ± 3.28	98000	significantly lower binding	1.0 10^−6 M^−1
2-(4-(4-Nitrophenyl)piperazin-1-yl)-N-(5-(2-oxo-2H-chromen-3-yl)thiazol-2-yl)acetamide [Compound 10h]			<10			
2-(4-Ethylpiperazin-1-yl)-N-(5-(2-oxo-2H-chromen-3-yl)thiazol-2-yl)acetamide [Compound 10b]	2.1 10^4 M^−1					
2-(4-Methylpiperidin-1-yl)-N-(5-(2-oxo-2H-chromen-3-yl)thiazol-2-yl)acetamide [Compound 10i]			<10			
N-(5-(2-Oxo-2H-chromen-3-yl)thiazol-2-yl)-2-(4-(pyridin-2-yl)piperazin-1-yl)acetamide [Compound 10f]	9.3 10^4 M^−1	no detectable binding	80.57 ± 1.77		significantly lower binding	1.1 10^−6 M^−1
N-(5-(2-Oxo-2H-chromen-3-yl)thiazol-2-yl)-2-(4-phenylpiperazin-1-yl)acetamide [Compound 10d]	6.6 10^4 M^−1		56.73 ± 2.13			
N-(5-(2-Oxo-2H-chromen-3-yl)thiazol-2-yl)-2-(piperazin-1-yl)acetamide [Compound 10a]	8.8 10^4 M^−1		58.19 ± 1.12			

Reference: paper PMC11571122 (RSC Advances, 2024)
